Experimental data as given in ChEMBL document CHEMBL1134358, “Cyclic ketone inhibitors of the cysteine protease cathepsin K” (J Med Chem, 2001).

Key:
Cathepsin K [1] = molecular target: T1, Cathepsin K (Homo sapiens, UniProt P43235); test: (§1) Inhibitory activity tested against human Cathepsin K
T1 sequence (P43235 whole entry): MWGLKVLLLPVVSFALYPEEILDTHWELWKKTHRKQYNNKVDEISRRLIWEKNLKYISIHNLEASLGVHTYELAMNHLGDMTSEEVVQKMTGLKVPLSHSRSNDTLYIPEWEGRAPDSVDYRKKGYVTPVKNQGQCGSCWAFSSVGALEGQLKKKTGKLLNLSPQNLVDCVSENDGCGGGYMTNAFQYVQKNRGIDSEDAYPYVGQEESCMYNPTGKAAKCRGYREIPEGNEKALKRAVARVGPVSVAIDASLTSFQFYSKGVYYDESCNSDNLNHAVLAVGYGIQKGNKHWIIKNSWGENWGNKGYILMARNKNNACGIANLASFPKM

Cathepsin K [2] = molecular target: T1, Cathepsin K; test: In vitro inhibition of human Cathepsin K.; details: read-out: Ki app
Cathepsin B = Cathepsin B (Homo sapiens, UniProt P07858); test: Inhibitory activity tested against human Cathepsin B; details: read-out: Ki app
Summary of the method: (§2)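 Fluorogenic AMC-substrate assay in 100 mM acetate, 20 mM cysteine, 5 mM EDTA, pH 5.5, with 10% final DMSO. […] Apparent Ki values were determined.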

Cathepsin S = Cathepsin S (Homo sapiens, UniProt P25774); test: Inhibition of human Cathepsin S; details: read-out: Ki app; summary of the method: as §2
Procathepsin L = Procathepsin L (Homo sapiens, UniProt P07711); test: Inhibition of human Cathepsin L; details: read-out: Ki app
[3] = molecular target: T2, Cathepsin K (Homo sapiens) (UniProt P43235); test: as §1
T2 sequence (whole entry): T1 sequence (P43235 whole entry)

Chain of Cathepsin S (P25774 whole entry): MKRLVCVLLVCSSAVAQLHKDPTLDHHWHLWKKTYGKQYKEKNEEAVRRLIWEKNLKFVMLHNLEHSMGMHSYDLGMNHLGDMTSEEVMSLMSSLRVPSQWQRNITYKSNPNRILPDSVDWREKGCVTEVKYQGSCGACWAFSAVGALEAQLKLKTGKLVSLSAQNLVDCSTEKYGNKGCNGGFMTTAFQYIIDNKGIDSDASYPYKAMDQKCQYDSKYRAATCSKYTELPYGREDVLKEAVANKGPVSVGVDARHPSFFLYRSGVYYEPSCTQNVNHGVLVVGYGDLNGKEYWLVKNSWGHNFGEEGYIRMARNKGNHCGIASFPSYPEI
Chain of Procathepsin L (P07711 whole entry): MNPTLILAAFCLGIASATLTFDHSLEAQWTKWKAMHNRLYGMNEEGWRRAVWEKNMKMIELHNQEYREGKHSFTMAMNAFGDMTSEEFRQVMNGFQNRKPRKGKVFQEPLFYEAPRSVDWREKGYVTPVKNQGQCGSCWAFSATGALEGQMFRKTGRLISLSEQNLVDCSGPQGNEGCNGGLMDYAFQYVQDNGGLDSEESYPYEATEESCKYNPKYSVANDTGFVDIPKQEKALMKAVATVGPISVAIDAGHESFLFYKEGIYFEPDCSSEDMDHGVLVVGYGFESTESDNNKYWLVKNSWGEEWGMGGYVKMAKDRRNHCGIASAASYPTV

Compound | Ki (Cathepsin K [1]) | Ki (Cathepsin K [2]) | Ki (Cathepsin B) | Ki (Cathepsin S) | Ki (Procathepsin L) | K inact/I [3]
CC(C)C[C@H](NC(=O)OCc1ccccc1)C(=O)NC1CN(C(=O)[C@H](CC(C)C)N(C)C(=O)OCc2ccccc2)CC1=O (stereo not given in full) |  | 0.6 nM |  |  |  | 
CC(C)C[C@H](NC(=O)OCc1ccccc1)C(=O)NC1CCCC1=O (stereo not given in full) |  | > 10000 nM | > 10000 nM | > 10000 nM | > 10000 nM | 
CC(C)C[C@H](NC(=O)OCc1ccccc1)C(=O)NC1CCOCC1O (stereo not given in full) |  | > 1000 nM |  | > 1000 nM | > 1000 nM | 
CC(C)C[C@H](NC(=O)OCc1ccccc1)C(=O)NC1CN(C(=O)[C@H](CC(C)C)NC(=O)OCc2ccccc2)CC1=O (stereo not given in full) |  |  |  | 90 nM |  | 
COCC(=O)[C@H](CC(C)C)NC(=O)[C@H](CC(C)C)NC(=O)OCc1ccccc1 | 80 nM |  |  |  |  | 
CC(C)C[C@H](NC(=O)OCc1ccccc1)C(=O)NC1CCN(C(=O)[C@H](CC(C)C)N(C)C(=O)OCc2ccccc2)CC1=O (stereo not given in full) |  | 1.9 nM |  |  |  | 
CC(C)C[C@H](NC(=O)OCc1ccccc1)C(=O)NC1COCC1=O (stereo not given in full) |  |  | > 10000 nM | 310 nM | 2600 nM | 
CC(C)C[C@H](NC(=O)OCc1ccccc1)C(=O)NC1CCN(C(=O)[C@H](CC(C)C)NC(=O)OCc2ccccc2)CC1=O (stereo not given in full) |  |  |  | 8 nM |  | 
CC(=O)N1CC(=O)C(NC(=O)[C@H](CC(C)C)NC(=O)OCc2ccccc2)C1 (stereo not given in full) |  | 250 nM |  | 480 nM | 580 nM | 
CCCOC[C@@H](O)[C@H](CC(C)C)NC(=O)[C@H](CC(C)C)NC(=O)OCc1ccccc1 |  |  |  |  |  | 4100 M⁻¹ s⁻¹

Now from value to compound:

Ki (Cathepsin K [1]) | Ki (Cathepsin K [2]) | Ki (Cathepsin B) | Ki (Cathepsin S) | Ki (Procathepsin L) | K inact/I [3] | Compound
11 nM |  |  |  |  |  | CC(C)C[C@H](NC(=O)c1cc2ccccc2s1)C(=O)NC1CCOCC1=O (stereo not given in full)
 | 1.6 nM | 46 nM |  |  |  | CC(C)C[C@@H](CN1CC(=O)C(NC(=O)[C@H](CC(C)C)NC(=O)c2ccc3cccnc3c2)C1)NC(=O)OCc1ccccc1 (stereo not given in full)
 | 230 nM |  |  |  |  | CC(=O)N1CCC(NC(=O)[C@H](CC(C)C)NC(=O)OCc2ccccc2)C(=O)C1 (stereo not given in full)
 | 180 nM | 2600 nM | 51 nM |  |  | CC(C)C[C@@H](C(=O)NC1CN(C(=O)[C@H](CC(C)C)N(C)C(=O)OCc2ccccc2)CC1=O)N(C)C(=O)OCc1ccccc1 (stereo not given in full)
 | 77 nM | 7300 nM | 290 nM | 400 nM |  | CN[C@@H](CC(C)C)C(=O)N1CC(=O)[C@@H](NC(=O)[C@H](CC(C)C)NC(=O)OCc2ccccc2)C1
 | > 10000 nM | > 10000 nM | > 10000 nM | > 10000 nM |  | CC(C)C[C@H](NC(=O)OCc1ccccc1)C(=O)NC1CCCCC1=O (stereo not given in full)
 | > 1000 nM |  | > 1000 nM | > 1000 nM |  | CC(C)C[C@H](NC(=O)OCc1ccccc1)C(=O)NC1COCC1O (stereo not given in full)
 |  | > 1000 nM |  |  |  | COCC(=O)[C@H](C)NC(=O)[C@H](CC(C)C)NC(=O)OCc1ccccc1
 |  | 7800 nM | 1100 nM | 250 nM |  | CC(C)C[C@H](NC(=O)c1ccc2ccccc2n1)C(=O)NC1COCC1=O (stereo not given in full)
 | 150 nM | > 10000 nM | 530 nM |  |  | CC(C)C[C@H](NC(=O)OCc1ccccc1)C(=O)NC1CCOCC1=O (stereo not given in full)
560 nM |  |  |  |  |  | CC(C)C[C@H](NC(=O)c1cc2ccccc2s1)C(=O)NC1COCCC1=O (stereo not given in full)
